Experimental data taken from PubChem BioAssay AID588510 (Broad Institute, 2011).
Active and inactive are the calls of the source. The rule behind the calls is not given here.

Each compound was assayed against Protein LANA1 (Human herpesvirus 8 type P (isolate GK18)) (UniProt Q9QR71) (assay: GST-LANA peptide binding to nucleosomes, inhibition – biochemical, ELISA, dry powder samples, orthogonal assay, dose response (AID 588510)). Details: GST-LANA 1-23 binding to nucleosomes, ELISA 450 nm; series mostly up to 50 µM.
Protein LANA1 (Human herpesvirus 8 type P (isolate GK18)), sequence (Q9QR71 whole entry, looked up): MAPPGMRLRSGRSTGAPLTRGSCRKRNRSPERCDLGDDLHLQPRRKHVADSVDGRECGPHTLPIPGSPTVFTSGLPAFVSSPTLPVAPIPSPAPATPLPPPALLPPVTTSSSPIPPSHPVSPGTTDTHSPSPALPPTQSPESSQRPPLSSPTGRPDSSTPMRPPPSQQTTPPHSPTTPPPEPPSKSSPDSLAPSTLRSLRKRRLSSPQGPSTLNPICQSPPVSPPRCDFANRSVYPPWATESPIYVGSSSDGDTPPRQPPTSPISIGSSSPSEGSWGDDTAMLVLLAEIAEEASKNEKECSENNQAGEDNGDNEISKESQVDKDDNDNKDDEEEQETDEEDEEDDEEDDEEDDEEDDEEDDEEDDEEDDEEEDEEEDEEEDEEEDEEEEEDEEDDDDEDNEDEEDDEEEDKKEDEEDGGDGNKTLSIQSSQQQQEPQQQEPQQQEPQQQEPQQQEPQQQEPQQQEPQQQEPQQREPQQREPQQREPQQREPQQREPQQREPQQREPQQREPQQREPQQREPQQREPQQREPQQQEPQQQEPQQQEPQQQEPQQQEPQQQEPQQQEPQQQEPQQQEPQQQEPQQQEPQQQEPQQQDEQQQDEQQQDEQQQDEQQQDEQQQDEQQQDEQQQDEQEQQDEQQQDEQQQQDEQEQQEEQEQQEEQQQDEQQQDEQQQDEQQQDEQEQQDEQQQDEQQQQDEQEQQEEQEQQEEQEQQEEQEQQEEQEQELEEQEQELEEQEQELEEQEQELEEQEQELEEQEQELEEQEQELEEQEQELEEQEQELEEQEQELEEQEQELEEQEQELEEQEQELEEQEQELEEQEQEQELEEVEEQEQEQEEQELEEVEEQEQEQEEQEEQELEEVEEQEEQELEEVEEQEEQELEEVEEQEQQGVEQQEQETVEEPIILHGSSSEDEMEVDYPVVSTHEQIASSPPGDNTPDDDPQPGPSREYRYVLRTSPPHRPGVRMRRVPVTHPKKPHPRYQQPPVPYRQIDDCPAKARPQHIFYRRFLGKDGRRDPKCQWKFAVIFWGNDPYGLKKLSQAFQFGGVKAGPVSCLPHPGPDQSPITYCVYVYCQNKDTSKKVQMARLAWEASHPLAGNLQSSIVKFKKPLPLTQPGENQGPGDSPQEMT
How it was run: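 Assay system: Plate-coated purified nucleosomes with GST-tagged LANA N-terminal peptide 1-23; Input: nucleosomes 1.5 µg per well; Buffer or medium: Milk-blocked nucleosome-coated wells; Also added: GST-LANA 1-23, 7.5 µg/mL; Dosing: pinned compound, dose series; Incubation: compound plus GST-LANA 90 min 4 °C, substrate 30 min RT; Detection: colorimetric ELISA, anti-GST and secondary antibodies, absorbance 450 nm.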

outcome, inactive:
CC(=O)Nc1ccc(-c2cn3ccsc3n2)cc1
Cc1ccc(Cl)cc1N1CCN(C(=O)C2CCN(S(C)(=O)=O)CC2)CC1
CC(=O)Nc1cccc(N)c1
O=S(=O)(Nc1cc(Cl)ccc1N1CCOCC1)c1ccccc1Cl
CC(C)(C)C1(C)OC(=O)C(=Cc2ccc(OCC(=O)Nc3ccccc3)cc2)C(=O)O1 (stereo not drawn)
CC1Cc2ccccc2N1C(=O)CSc1ncccn1 (stereo not drawn)
Clc1ccc(-c2nnc3sc(-c4ccc(Br)o4)nn23)cc1
COc1ccc(C2C=C(c3ccc(Br)cc3)Nc3nc(NS(C)(=O)=O)nn32)cc1 (stereo not drawn)
COc1ccc2ccccc2c1C(O)c1nccn1C (stereo not drawn)
Cc1cc(C)c2nc(C(F)(F)F)nc(NCCCN3CCCC3=O)c2c1
O=C(CCCN1C(=O)c2cccc3cccc(c23)C1=O)N1CCN(c2ccccc2)CC1
Cc1cccc(N2C(=O)c3cccc4c(N(C)CCO)ccc(c34)C2=O)c1
Cc1cc(C)cc(NS(=O)(=O)c2ccc3c(c2)C(C)(C)C(=O)N3C)c1
